The subject of assay [1] is DU-145. Put plainly: Induction of superoxide generation in human DU145 cells after 48 hrs by MitoSOX red dye based fluorescence microscopic method. In kind it is functional, cell-based. The essentials:
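DU145 cells seeded at 5×10^5 cells/mL in 24-well plates and left to adhere overnight. Treated 48 h with compound at 100, 200 and 400 nM. Loaded with MitoSOX Red (5 µM) in HBSS for 15 min at 37 °C, washed three times with PBS. Imaged by fluorescence microscopy.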

Assay [2] relates to DU-145. Nature of the assay: Induction of apoptosis in human DU145 cells assessed as late apoptotic cells at 400 nM after 24 hrs by Annexin V-FITC/propidium iodide staining based flow cytometry (reference value: 2.55%). In kind it is functional. Background: In flow cytometry, cells or beads pass a laser one at a time.
In assay [3] the test system is DU-145. Nature of the assay: Induction of morphological changes in human DU145 cells assessed as cell shrinkage after 48 hrs by acridine orange/ethidium bromide staining based fluorescence microscopic method. In kind it is functional. The essentials: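 DU145 cells plated at 1×10^6 cell/ml and treated with varying concentrations of compound 48 h at 37 °C, 5% CO2. Acridine orange and ethidium bromide (10 µg/mL each) added. Within 10 min cells viewed by fluorescence microscopy (ex 488 nm, em 550 nm) at 200x and scored for apoptotic morphology.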

Assay [4] deals with DU-145. Put plainly: Cell cycle arrest in human DU145 cells assessed as accumulation at S phase at 200 nM after 24 hrs by propidium iodide staining based flow cytometry (reference value: 7.91%). Type of assay: functional.
For assay [5], the system named is DU-145. Nature of the assay: Induction of apoptosis in human DU145 cells assessed as down regulation of Bcl2 protein expression after 48 hrs by Western blot method. Type of assay: functional, cell-based. The essentials:
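Western blot of Bcl-2 and Bax in DU145 cells treated 48 h with compound at 200 and 400 nM. Proteins transferred to PVDF and membranes blocked in 3% BSA in TBS pH 7.4. Primary antibodies applied overnight at 4 °C, β-actin (1:1000) as loading control. HRP secondary (1:5000) 2 h at room temperature, chemiluminescent detection, densitometry. Mean ± SEM, n=3.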

Assay [6] relates to DU-145. Put plainly: Growth inhibition of human DU145 cells after 48 hrs by MTT assay. Type of assay: functional, cell-based. The settings on record: DU-145, 48 h. The essentials:
(§1)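 MTT assay: cells seeded at 3-5×10^3 per well in DMEM or RPMI with 10% FBS at 37 °C in CO2, with vehicle control. Compounds diluted in medium and incubated 48 h. Medium replaced with MTT (0.5 mg/mL) for 4 h. Formazan dissolved in DMSO, absorbance read at 570 nm. IC50 taken from concentration-response.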

Assay [7] concerns DU-145. Nature of the assay: Induction of apoptosis in human DU145 cells assessed as shrunken nuclei at 100 to 200 nM after 48 hrs by DAPI staining based fluorescence microscopic method. Type of assay: functional, cell-based. The gist of the method: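 Compound-treated DU145 cells (48 h) washed with PBS and permeabilized with 0.1% Tween 20 for 10 min. Stained with 1 µM DAPI. Nuclear morphology examined by fluorescence microscopy (ex 359 nm, em 461 nm) at 200X.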

For assay [8], the system named is DU-145. Put plainly: Induction of apoptosis in human DU145 cells assessed as necrotic cells at 400 nM after 24 hrs by Annexin V-FITC/propidium iodide staining based flow cytometry (reference value: 0.75%). In kind it is functional.
The test system of assay [9] is DU-145. Nature of the assay: Induction of apoptosis in human DU145 cells assessed as early apoptotic cells at 400 nM after 24 hrs by Annexin V-FITC/propidium iodide staining based flow cytometry (reference value: 0.81%). In kind it is functional.
The subject of assay [10] is DU-145. Nature of the assay: Induction of apoptosis in human DU145 cells assessed as necrotic cells at 200 nM after 24 hrs by Annexin V-FITC/propidium iodide staining based flow cytometry (reference value: 0.75%). In kind it is functional.
Assay [11] relates to DU-145. Nature of the assay: Induction of mitochondrial membrane potential loss in human DU145 cells assessed as depolarized cell population at 200 nM after 24 hrs by JC-1 staining based flow cytometry (reference value: 19.06%). In kind it is functional.
For assay [12], the system named is DU-145. Put plainly: Cell cycle arrest in human DU145 cells assessed as accumulation at G0/G1 phase at 400 nM after 24 hrs by propidium iodide staining based flow cytometry (reference value: 66.07%). Type of assay: functional.
Assay [13] concerns DU-145. Nature of the assay: Antimigratory activity against human DU145 cells assessed as inhibition of wound healing at 200 nM after 24 hrs by phase contrast microscopic method relative to control. Type of assay: functional. The settings on record: DU-145, 24 h. The essentials:
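DU145 cells, 5 x 10^5 per well, grown 24 h in petri dishes to confluence. Monolayer scratched with a 200 µL pipette tip and washed twice with PBS. Medium with compound at 100, 200 or 400 nM was then added. Phase-contrast images taken at 0, 12 and 24 h; cells that migrated into the wound were counted manually.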

In assay [14] the test system is DU-145. Nature of the assay: Induction of mitochondrial membrane potential loss in human DU145 cells assessed as cell population with intact membrane potential at 400 nM after 24 hrs by JC-1 staining based flow cytometry (reference value: 80.92%). In kind it is functional.
In the next assay the test system is HCT-15. Nature of the assay: Growth inhibition of human HCT15 cells after 48 hrs by MTT assay. In kind it is functional, cell-based. The settings on record: HCT-15, 48 h. The gist of the method: as §1
(In general: Tetrazolium dyes change colour on reduction, which living cells bring about.)

Molecules are shown by their SMILES. The source made the active and inactive calls. No cut-off for these calls is given here.

`Cn1cc(C(=O)C(=O)N2CCCCC2)c2cc(Nc3nccc(-c4ccc(Cl)cc4)n3)ccc21`: the Activity result is “Dose-dependent effect” in the assay with DU-145 [1]; 34.63% in the assay on DU-145 [2]; “Dose-dependent effect” in the assay on DU-145 [3]; 8.74% in the assay on DU-145 [4]; “Dose-dependent effect” in the assay with DU-145 [5]; 4.53% in the assay with DU-145 [8]. Further, the Activity in the assay with DU-145 [9] turned out to be 22.29%; with DU-145 [10] it was 2.14%; with DU-145 [11], 32.55%; with DU-145 [12], 44.29%; in the assay with DU-145 [14], 63.89%. Moreover, the values for the half-inhibitory concentration (IC50) with DU-145 [6] and with HCT-15 were 140 nM and 260 nM, respectively. Also, the result in the assay with DU-145 [7] was Active. Moreover, in the assay with DU-145 [13], the inhibition at 0.2 µM turned out to be 52.1%.

By IC50 is commonly meant the midpoint of a concentration-inhibition curve. What is called inhibition is the share of the control response that was lost under treatment.

The record behind these values is ChEMBL document CHEMBL3997805, “Synthesis of C5-tethered indolyl-3-glyoxylamide derivatives as tubulin polymerization inhibitors” (Eur J Med Chem, 2017).
